Data: paper PMC3792851 (Drug Design, Development and Therapy, 2013)

Tested on: ABCG2-transfected HEK293 cells
Experiment: Sensitization of ABCG2-transfected cells to mitoxantrone, MTT assay
Type: cell-based, human
Settings: no chalcone
How it was run: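 ABCG2-transfected (resistant) and empty-vector (sensitive) HEK293 cells seeded at 1 × 10^4 cells/well and incubated overnight. Then grown 72 h at 37°C, 5% CO2 with increasing mitoxantrone; resistant cells ran with or without 1 μM test compound. Survival read by MTT against 0.1% DMSO medium controls. At least three replicates; mitoxantrone IG50 from fitted curves.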

Structure (SMILES): O=C1c2c(O)ccc(O)c2C(=O)c2c(NCCNCCO)ccc(NCCNCCO)c21 [mitoxantrone, Mitoxantrone]
- IG50 of mitoxantrone, resistant cells (ABCG2-transfected resistant cells): 82.8 ± 21.7 nM
- IG50 of mitoxantrone, sensitive control cells (sensitive control HEK293 cells (empty vector)): 14.5 ± 3.6 nM
